Assay outcomes as filed in PubChem BioAssay.
CSC inhib = blocks cancer stem cells | cancer stem cell-like cells viability, luminescence | inhibition, % at 7.5 µM | actives 1.1% (n = 300,000) | AID 2717; in the data active = inhibition above about 75%; tested in HMLE shEcad cells
WT yeast gro inh = growth inhibition of WT yeast, mitochondrial fusion screen. mitochondrial fusion phenotypic screen, WT strain. inhibition, % at 10 µM. actives 2.1% (n = 190,000). AID 1362; in the data active = inhibition above about 58%; tested in S. cerevisiae
T cruzi repl = T. cruzi replication inhibition | T. cruzi beta-gal in NIH3T3, luminescence, 90 h | inhibition, % (no concentration beside the values) | actives 1.4% (n = 300,000) | AID 1885;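 active = mean inhibition across valid replicates above about 55%, limit read from the data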;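 also: signal also drops with host cell toxicity which is not excluded here; 0% = plate median of DMSO wells and 100% = zero luminescence signal; higher percent means less beta-gal luminescence so fewer parasites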
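compound dosing = single 50 nL compound addition per well in DMSO | material = NIH/3T3 host cells with β-galactosidase reporter T. cruzi | input = 5,000 host fibroblasts per well | timing = ≥90 h infection period, 3 h prior cell attachment | read-out basis = percent inhibition of parasite-derived β-gal signal | detection = GalScreen β-gal luminescence, detergent lysis, 60 min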
SUMO Mot1 rescue = SUMOylation pathway inhibition by Mot1-301 growth rescue. S. cerevisiae Mot1-301 growth rescue, ATP luminescence, 38.5C; percent above DMSO median, 100 means doubled. growth rescue, % at 18.8 µM. actives 1% (n = 320,000). AID 2716;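 active = every valid replicate shows activation above 250% relative to neutral control wells; inactive = the rest, any valid replicate at or below 250%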;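 also: OY570 slx delta 5 strain wells were the positive control but not used for scaling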
Beta apoptosis = beta cell apoptosis inhibition; INS-1E cytokine-induced death, ATP luminescence, 48 h; percent of positive-control rescue, neutral wells zero; protection from apoptosis, % (test concentration not listed); actives 0.8% (n = 300,000); AID 435005;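 active = Every replicate reaches about 75%, or at least half do and their mean reaches it too, limit read from the data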;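 also: 0% = cytokine-treated negative control wells and 100% = positive control rescue; higher means more ATP so stronger rescue from cytokine killing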
Efflux pump mplx = inhibitors of Candida antifungal efflux pumps expressed in yeast; S. cerevisiae Candida pump triplex, Nile Red efflux; inhibition, % at 10 µM; actives 0.44% (n = 330,000); AID 485275;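 active = plate passing quality check with inhibition over a set limit, or well fluorescence over plate mean plus 4 SD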;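 also: Nile Red retained in pooled yeast measured as flow cytometry median fluorescence; 0% = buffer negative control and 100% = Enniatin B positive control; higher means more Nile Red kept so more efflux inhibition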
Numbers without * were called inactive; nt = no result given; + = active, no number. Most compounds without a hit are left out; they make up all but 4.8% or so of the library.

SMILES	CSC inhib	WT yeast gro inh	T cruzi repl	SUMO Mot1 rescue	Beta apoptosis	Efflux pump mplx
COc1cc(OC)cc(-c2cc3ccc(OC)cc3cn2)c1	93.5*	nt	nt	-32.5	36.2	-0.1
CCc1nc(N2CCCCC2)c2oc3ccccc3c2n1	34.9	42.4	15.3	-22.9	-1.9	0.4
O=[N+]([O-])c1ccc(S(=O)(=O)Nc2ccc(-c3csc(-c4ccccc4)n3)cc2)cc1	100.3*	95.4*	65.6*	nt	9.3	0.1
Clc1ccc(N/N=C/c2cccnc2)cc1	84.6*	59.4*	46.1	18.8	-2.9	0.0
O=C(O)C1C2CCC(O2)C1C(=O)Nc1cccc(Cl)c1 (configuration not stated)	-12.2	nt	-5.3	92.9	-6.2	-0.2
COc1ccc(-c2csc3ncnc(N4CCN(S(=O)(=O)c5cccc(Br)c5)CC4)c23)cc1	5.1	nt	61.6*	-2.6	nt	0.1
COc1cc(/C=N/NC(=O)c2nc3ccccn3c2C)cc(OC)c1O	0.9	-5.5	80.9*	3.7	1.5	0.0
CSCC[C@H](NC(=O)N1C[C@H]2C[C@@H](C1)c1cccc(=O)n1C2)C(=O)Nc1ccc(NC(C)=O)cc1	1.1	nt	-16.1	2.7	4.4	0.0
CCOC(=O)Cn1c(-c2ccccc2)nc2ccccc2c1=O	-1.4	11.5	2.9	-7.1	-5.1	0.2
O=C(CON=C1c2ccccc2-c2ccccc21)NC12CC3CC(CC(C3)C1)C2	178.9*	42.5	22.0	-20.1	-9.2	-1.7
CC(C)Cn1c(N)c(C(=O)CSc2ccc3c(c2)OCCO3)c(=O)n(C)c1=O	-5.0	-1.9	28.6	7.5	94.2*	-0.2
COC(=O)c1[nH]nc(-c2ccccc2)c1-c1ccccc1	6.1	nt	9.3	-12.7	1.2	-0.1
CCOC(=O)c1cccc(NC(=O)C2CCN(S(=O)(=O)c3cccs3)CC2)c1	nt	20.7	17.6	370.4	-5.5	0.8
Cc1ccc(C(=O)Nc2cccc3[nH]c(C(F)(F)F)nc23)cc1	23.9	nt	9.4	4.6	78.3*	0.0
Cc1csc(SCC(=O)Nc2sc3c(c2C#N)CCC3)n1	nt	17.2	17.1	nt	-0.7	0.0
C=CCN(CC=C)C(=S)NC(=O)c1ccc(-c2ccccc2)cc1	37.4	66.0*	55.3*	14.0	11.3	0.0
COc1ccc(N2CCN(c3nc(Nc4ccc(C)c(F)c4)nc(N4CCCC4)n3)CC2)cc1	17.4	20.7	67.5*	-1.8	32.5	0.0
Cc1ccc(S(=O)(=O)NCC(C)n2nc(C)nc2C)cc1 (configuration not stated)	-9.0	nt	-7.4	2.9	-2.8	0.0
CN(C)c1ccc(/C=C2\N=C(C(C)(C)C)OC2=O)cc1	0.4	nt	-9.7	-0.1	4.0	0.0
CNc1oc(-c2ccc(Cl)cc2)nc1P(=O)(c1ccccc1)c1ccccc1	119.8*	61.9*	26.4	-20.5	0.9	0.1
COc1ccc(CCN(C)CCC(=O)Nc2cccc(C)c2)cc1OC	3.3	nt	37.6	-12.3	-5.5	-0.2
O=C(CN1C(=O)/C(=C\c2cccc(Cl)c2)Oc2ccccc21)N1CCN(c2ccccn2)CC1	20.1	-1.9	8.3	11.0	0.3	-0.3
O=C(Nc1nc(-c2ccccc2)cs1)C1CCCN(S(=O)(=O)c2ccccc2)C1 (configuration not stated)	nt	-1.0	60.7*	nt	nt	-0.1
Clc1ccc(OCCn2c(-c3ccco3)nc3ccccc32)cc1	39.1	83.0*	-27.8	-32.5	-3.3	0.0
CCCc1nc(SCc2ccccn2)c2c(=O)n(C)c(=O)n(C)c2n1	106.7*	5.2	12.9	-5.4	10.7	0.0
SMILES	CSC inhib	WT yeast gro inh	T cruzi repl	SUMO Mot1 rescue	Beta apoptosis	Efflux pump mplx
OC(COC(c1ccccc1)c1ccccc1)CN1CCc2ccccc2C1 (configuration not stated)	13.3	14.7	2.5	2.3	2.1	0.1
O=C(Nc1ccc(Cl)cc1)N1CCN(c2ccc3nnc(-c4ccc(F)cc4)n3n2)CC1	46.5	80.3*	51.5	-3.1	8.0	0.1
COc1ccc(C(=O)Cn2nc(CNc3ccc(Br)cc3)[n+]3c2CCCCC3)cc1	12.7	-0.1	59.1*	1.0	10.7	-0.1
CC1CN(CCOCCSc2ccc(Cl)cc2)CC(C)O1 (configuration not stated)	nt	nt	61.8*	41.7	nt	0.0
CCN1C(=O)C2(C(C(=O)c3cc4ccccc4o3)=C(O)C(=O)N2CCCN2CCOCC2)c2ccccc21 (configuration not stated)	-9.4	nt	-2.8	177.8	nt	0.0
Cn1c(=O)oc2cc(S(=O)(=O)CCC(=O)Nc3ccccc3)ccc21	-6.0	nt	-20.7	-0.1	7.2	0.1
Cc1ccc(-n2sc3ccccc3c2=O)cc1S(=O)(=O)N1CCCCC1	0.1	94.2*	77.6*	18.4	0.3	2.4*
COC(=O)CSc1nc(N)c2c3c(sc2n1)C(c1ccccc1)SC(c1ccccc1)C3 (configuration not stated)	+	66.9*	41.0	-2.3	69.4	-0.1
Cc1noc(C)c1CSCC(=O)N(C)CC(=O)Nc1ccccc1Cl	5.4	nt	5.3	21.4	-1.2	0.0
Cc1ccc(-c2ncccc2OC(=O)C23CC4CC(CC(C4)C2)C3)cc1	1.4	72.8*	-2.7	13.3	-1.0	-0.1
CCOCc1c(C(=O)NC2=Nc3ccccc3NC(CC)=C2C(=O)OCC)oc2ccccc12	42.6	26.0	56.1*	-4.9	9.5	0.2
O=C1C(Cl)=C(N2CCC(C(=O)O)CC2)C(=O)c2ccccc21	25.6	nt	-11.2	-3.6	-27.6	-0.1
COc1cccc(Oc2cn[nH]c2-c2ccc(OC)cc2O)c1	35.3	26.5	7.0	nt	nt	0.1
COc1ccc(-c2csc(NC(=O)c3ccc(OCC(=O)N4CCOCC4)c(OC)c3)n2)cc1	-11.5	-7.8	44.0	0.9	67.0	-0.2
CC(=O)NCCn1c(SCc2ccccc2F)nc2ccccc2c1=O	1.8	-18.0	51.0	5.1	2.1	0.2
COc1cc(-c2nc(C(=O)NC3CCN(Cc4ccccc4)CC3)cc3c2[nH]c2ccccc23)cc(OC)c1OC	-6.5	nt	76.7*	-7.9	36.1	0.3
CN(C)CCCn1c(=O)n(CCc2ccccc2)c(=O)c2c3c(sc21)CCCCC3	3.5	nt	60.8*	-11.8	nt	0.1
O=C(Cn1nc(-c2nn(CC(=O)c3ccccc3)c3[n+]2CCCCC3)[n+]2c1CCCCC2)c1ccccc1	-0.4	nt	8.9	-3.5	-4.7	0.0
COc1cc([N+](=O)[O-])cc(/C=N\NC(=O)C2COc3ccccc3O2)c1O (configuration not stated)	21.4	nt	-6.1	-7.6	16.8	0.1
O=C(Nc1ccccc1)C1=C[C@@H](c2ccc3c(c2)OCO3)C[C@@H](OCCCCO)O1	14.7	nt	3.3	-0.2	-0.6	0.3
